Published values of several laboratories.
Each line is one published result; the experiments were not run side by side.

SMILES | test | test system | conditions | solubility
CN1CCN(c2cccc(-c3ccc4ncnc(Nc5ccc(Cl)c(C(F)(F)F)c5)c4c3)c2)CC1 |  | aqueous buffer | pH 7.4, 25 °C | < 1.4 µM
O=C(CCCCCCC(=O)Nc1ccccc1)NO |  | water |  | 720 µg/mL
CCOC(=O)C1=C(CN2CCOCC2)NC(c2nccs2)=NC1c1ccc(F)cc1Br (stereo not drawn) | HPLC | aqueous buffer | pH 2 | 183 µg/mL
CC1(CNc2nc(-c3cccs3)nc(Cl)c2-c2c(F)cc(N)cc2F)COC1 | mass spectrometry | PBS | pH 7.4 | 46 µM
Cc1ccccc1CN1C(=O)C2=C(CCN(Cc3ccccc3)C2)N2CCN=C12 | shake flask | aqueous buffer | pH 5 | 6020 µg/mL
O=c1c2c([nH]c3cc(Oc4ccc(OC(F)(F)F)cc4)ccc13)CCCC2 | absorbance | aqueous buffer | 90 min, pH 7.4 | 18.5 µM
COc1cnccc1Cn1nc(-c2ccc(CO)o2)c2ccccc21 |  | aqueous buffer | 6 h, pH 7.4 | > 33 µg/mL
CO[C@H]1C[C@@H]2CC[C@@H](C)[C@@](O)(O2)C(=O)C(=O)N2CCCC[C@H]2C(=O)O[C@H]([C@H](C)C[C@@H]2CC[C@@H](O)[C@H](OC)C2)CC(=O)[C@H](C)/C=C(\C)[C@@H](O)[C@@H](OC)C(=O)[C@H](C)C[C@H](C)/C=C/C=C/C=C/1C |  | aqueous buffer | 18 h, pH 7.4 | 6.03 µM
O=c1c2ccc(OCc3ccc(C(F)(F)F)cc3)cc2[nH]c2cc(Cl)cc(F)c12 | absorbance | aqueous buffer | 90 min, pH 7.4 | < 3.12 µM
CCOC(=O)C1=C(CN2CCC[C@@H]2C(=O)Nc2ccc(B(O)O)cc2)NC(c2nccs2)=N[C@H]1c1ccc(F)cc1Br | HPLC | aqueous buffer | pH 7.4 | 4.14 µg/mL
CN(c1ncco1)c1ncnc2ccc(-c3cccc(N4CCOCC4)c3)cc12 |  | aqueous buffer | pH 7.4, 25 °C | 802 µM
CNS(=O)(=O)c1ccc(Nc2ncc(C(F)(F)F)c([C@H]3CC[C@](C)(O)CC3)n2)c(C)c1 |  | PBS | 2 h, pH 7.4 | 0.4 µM
Cc1ncsc1-c1ccc(CNC(=O)[C@@H]2C[C@@H](O)CN2C(=O)[C@@H](NC(=O)COCCOCCOCCNC(=O)C[C@@H]2N=C(c3ccc(Cl)cc3)c3c(sc(C)c3C)-n3c(C)nnc32)C(C)(C)C)cc1 | HPLC | water | pH 6.9 | 45 µg/mL
CCCCN(CCCC)CCCOc1ccc2c(=O)c3c([nH]c2c1)CCCC3 | absorbance | aqueous buffer | 90 min, pH 7.4 | > 500 µM
O=C(Nc1ccc(OC(F)(F)F)cc1)N[C@H]1CC[C@H](Oc2ccc(C(=O)O)cc2)CC1 |  | simulated gastric fluid | 30 min, pH 1, 37 °C, acidic | 0.0005 µg/mL
O=C(O)c1cc(-c2ccc(-n3ccnn3)cc2)cc(-n2cc(-c3ccc(C(F)(F)F)cc3)nn2)c1 |  | aqueous buffer | pH 7.4 | 7.6 µg/mL
CC(=O)N[C@@H](CS)C(=O)O |  | aqueous buffer | pH 7.5 | 164000 µg/mL
O=C(O)c1cc(-c2ccc(-n3ccnn3)cc2)c2ccc(-c3ccc(C(F)(F)F)cc3)cc2c1 |  | aqueous buffer | pH 4 | 0.19 µg/mL
O=C1COc2ccc(-c3cccc(Cl)c3)cc2N1Cc1noc(C2CCC2)n1 |  | PBS | 8 h, pH 7.4 | 100 µM
Nc1nc2c(ncn2COCCO)c(=O)[nH]1 | shake flask | water | 24 h | 1770 µg/mL
CC(=O)O[C@@H]1CC[C@@]2(C)[C@@H](CC[C@]3(C)[C@@H]2C(=O)C=C2[C@@H]4[C@@H](C)[C@H](C)CC[C@]4(C)CC[C@]23C)[C@@]1(C)C(=O)O |  | PBS | pH 7.4 | 6.45 µg/mL
NCc1ccc(-c2nn(Cc3ccccc3)c3ccccc23)o1 |  | aqueous buffer | 6 h, pH 7.4 | > 45 µg/mL
O=c1c2c(F)cc(Cl)cc2[nH]c2cccc(Oc3ccc(OC(F)(F)F)cc3)c12 | absorbance | aqueous buffer | 90 min, pH 7.4 | 32.3 µM

SMILES | test | test system | conditions | solubility
c1cc(-c2ccc3ncnc(Nc4ncco4)c3c2)nc(N2C[C@H]3C[C@@H]2CO3)n1 |  | aqueous buffer | pH 7.4, 25 °C | 48 µM
COc1ccccc1Cn1nc(-c2ccc(CO)o2)c2ccccc21 |  | aqueous buffer | 6 h, pH 7.4 | 1 µg/mL
Cc1ccc(Oc2ccc(NC(=O)CNc3ccccc3-n3cncn3)cc2)cc1 |  | PBS | pH 7.4 | 15 µM
COc1cc(NC(=O)Cn2cc(Cl)c3ccc(-c4cnn(C)c4)cc32)cc(OC)c1OC |  | PBS | pH 7.4 | < 2.7 µM
c1ccc(Oc2ccc(Nc3c4c(nc5ccccc35)CCC4)cc2)cc1 | nephelometry | aqueous buffer | 30 min, pH 6.5 | 1.6 to 3.1 µg/mL
Cc1ccc(N(C)c2ccc(NC(=O)CN(C)c3cc(F)ccc3N3CCCC3=O)cc2)cc1 |  | PBS | pH 7.4 | 6.3 µM
Clc1ccc(Nc2ncnc3ccc(-c4cccc(N5CCOCC5)c4)cc23)cc1Cl |  | aqueous buffer | pH 7.4, 25 °C | 4 µM
N[C@@H]1COc2ccc(-c3cccc(COc4ccccc4C(Nc4ccc5oc(=O)[nH]c5c4)C(=O)O)c3)cc21 (mixture of isomers) |  | aqueous buffer | pH 6.8 | 200 µM
OCc1ccc(-c2nn(Cc3cccnc3)c3ccccc23)o1 |  | aqueous buffer | 6 h, pH 7.4 | > 45 µg/mL
O=[N+]([O-])c1ccc(Nc2ncnc3ccc(-c4cccc(N5CCOCC5)c4)cc23)cc1C(F)(F)F |  | aqueous buffer | pH 7.4, 25 °C | < 0.4 µM
CCOc1ccc(Nc2c3c(nc4ccccc24)CCC3)cc1 | nephelometry | aqueous buffer | 30 min, pH 6.5 | 12.5 to 25 µg/mL
COc1cc(Cn2nc(-c3ccc(CO)o3)c3ccccc32)ccn1 |  | aqueous buffer | 6 h, pH 7.4 | > 33 µg/mL
COc1cnc(Nc2cnnc3ccc(-c4ccc(N5CCN(C)CC5)cc4)cc23)nc1 |  | aqueous buffer | pH 7.4, 25 °C | 26 µM
Cc1ccc(Oc2ccc(NC(=O)COc3ccccc3N3CCCC3=O)cc2)cc1 |  | PBS | pH 7.4 | 4.2 µM
O=c1c2ccc(OCc3ccc(OC(F)(F)F)cc3)cc2[nH]c2cc(Cl)cc(F)c12 | absorbance | aqueous buffer | 90 min, pH 7.4 | < 3.12 µM
CNS(=O)(=O)c1ccc(Nc2ncc(C(F)(F)F)c(N3CCC(C)(O)CC3)n2)c(C)c1 |  | FaSSIF | 2 h | 26 µM
Cc1cc(/C=C/C#N)cc(C)c1Nc1ccnc(Nc2ccc(C#N)cc2)n1 |  | water | 24 h, 37 °C | 0.2 µg/mL
OCc1ccc(-c2nn(Cc3ccncc3)c3ccccc23)o1 |  | aqueous buffer | 6 h, pH 7.4 | > 45 µg/mL
c1cc(-c2ccc3ncnc(NC4CCOCC4)c3c2)cc(N2CCOCC2)c1 |  | aqueous buffer | pH 7.4, 25 °C | 202 µM
Cc1ccc(Oc2ccc(NC(=O)CNc3ccccc3N3CCCC3=O)cc2)cc1 |  | PBS | pH 7.4 | 9.1 µM
Cc1nc(Nc2ncnc3ccc(-c4cccc(N5CCOCC5)c4)cc23)oc1C |  | aqueous buffer | pH 7.4, 25 °C | 0.2 µM
Cc1ccc(Oc2ccc(NC(=O)CN(C)c3ccccc3N3CCCC3=O)cc2)cc1 |  | PBS | pH 7.4 | 4.8 µM
